For assay [1], the target named is Neuronal acetylcholine receptor; alpha4/beta2 (Rattus norvegicus, UniProt P09483+P12390). In words: Displacement of [3H]epibatidine from alpha4beta2 nAChR in rat cortical membranes by beta counting. It is filed as cell membranes, Membrane. The method in brief:
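Rat cortex membranes were washed twice by homogenisation in pH 7.4 phosphate/1 M NaCl/EDTA/EGTA/PMSF buffer and 60,000g spins, then resuspended in pH 7 Tris buffer. Nonspecific binding used 100 nM epibatidine. Filtered on PEI-soaked GF/C. Ki from three independent competition curves (LIGAND).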

Assay [2] has as its target Neuronal acetylcholine receptor subunit alpha-7 (Rattus norvegicus, UniProt Q05941). In words: Displacement of [125I]-alpha-Bungarotoxin from alpha7 nAChR rat cortical membranes by gamma counting. It is filed as cell membranes, Membrane. The method in brief:
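Rat cortex membranes, prepared by twice-repeated homogenisation and high-speed centrifugation, were pre-incubated with compound for 30 min at r.t. Filtered on PEI-soaked GF/C filters and gamma counted. Ki from three independent competition experiments, fitted together with three saturation experiments by non-linear least squares (LIGAND).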

Assay [3] deals with T1, Muscarinic acetylcholine receptor M1 (Homo sapiens) (UniProt P11229).
T1 sequence (whole entry): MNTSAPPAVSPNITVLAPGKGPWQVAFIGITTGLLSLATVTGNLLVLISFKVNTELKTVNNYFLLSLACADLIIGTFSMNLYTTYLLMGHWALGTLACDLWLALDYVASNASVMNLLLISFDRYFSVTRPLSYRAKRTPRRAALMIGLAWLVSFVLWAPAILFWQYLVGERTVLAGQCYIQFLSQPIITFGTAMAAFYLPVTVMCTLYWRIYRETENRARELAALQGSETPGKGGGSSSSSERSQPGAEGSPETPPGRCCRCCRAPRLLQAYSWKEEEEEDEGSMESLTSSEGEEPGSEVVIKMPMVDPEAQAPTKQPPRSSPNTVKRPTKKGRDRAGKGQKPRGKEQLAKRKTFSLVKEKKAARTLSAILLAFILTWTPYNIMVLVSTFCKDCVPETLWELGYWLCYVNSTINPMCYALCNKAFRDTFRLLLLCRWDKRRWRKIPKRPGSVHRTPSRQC
As to the kind of experiment: Displacement of [3H]quinuclidinyl benzylate from human muscarinic M1 receptor expressed in CHO cells at 10 uM. In kind it is cell-based. For orientation: Displacement assays read how much labelled ligand stays bound in the presence of the test substance.

The target of assay [4] is T2, Muscarinic acetylcholine receptor M2 (Homo sapiens) (UniProt P08172).
T2 sequence (whole entry): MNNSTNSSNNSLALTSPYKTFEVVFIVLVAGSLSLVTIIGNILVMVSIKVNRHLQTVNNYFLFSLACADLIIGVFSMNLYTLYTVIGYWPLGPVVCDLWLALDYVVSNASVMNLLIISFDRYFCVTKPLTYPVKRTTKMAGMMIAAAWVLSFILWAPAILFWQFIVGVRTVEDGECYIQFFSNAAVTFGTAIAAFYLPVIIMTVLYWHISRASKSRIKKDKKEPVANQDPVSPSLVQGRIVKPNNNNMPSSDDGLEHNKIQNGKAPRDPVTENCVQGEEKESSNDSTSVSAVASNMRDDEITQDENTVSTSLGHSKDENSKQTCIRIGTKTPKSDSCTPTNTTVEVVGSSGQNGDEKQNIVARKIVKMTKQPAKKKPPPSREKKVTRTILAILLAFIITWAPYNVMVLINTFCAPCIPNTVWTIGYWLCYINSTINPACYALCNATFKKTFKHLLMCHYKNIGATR
In words: Displacement of [3H]quinuclidinyl benzylate from human muscarinic M2 receptor expressed in CHO cells at 10 uM. In kind it is cell-based. The method in brief:
(§1)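 Single-concentration preliminary screen on membranes of transfected CHO cells expressing human M2 or M5 receptors, labelled with [3H]quinuclidinyl benzylate. Read-out was percent inhibition of radioligand binding.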

The target of assay [5] is Muscarinic acetylcholine receptor M3 (Homo sapiens) (UniProt P20309). In words: Displacement of [3H]quinuclidinyl benzylate from human muscarinic M3 receptor expressed in CHO cells at 10 uM. In kind it is cell-based.
Sequence of Muscarinic acetylcholine receptor M3 (Homo sapiens) (P20309 whole entry, looked up): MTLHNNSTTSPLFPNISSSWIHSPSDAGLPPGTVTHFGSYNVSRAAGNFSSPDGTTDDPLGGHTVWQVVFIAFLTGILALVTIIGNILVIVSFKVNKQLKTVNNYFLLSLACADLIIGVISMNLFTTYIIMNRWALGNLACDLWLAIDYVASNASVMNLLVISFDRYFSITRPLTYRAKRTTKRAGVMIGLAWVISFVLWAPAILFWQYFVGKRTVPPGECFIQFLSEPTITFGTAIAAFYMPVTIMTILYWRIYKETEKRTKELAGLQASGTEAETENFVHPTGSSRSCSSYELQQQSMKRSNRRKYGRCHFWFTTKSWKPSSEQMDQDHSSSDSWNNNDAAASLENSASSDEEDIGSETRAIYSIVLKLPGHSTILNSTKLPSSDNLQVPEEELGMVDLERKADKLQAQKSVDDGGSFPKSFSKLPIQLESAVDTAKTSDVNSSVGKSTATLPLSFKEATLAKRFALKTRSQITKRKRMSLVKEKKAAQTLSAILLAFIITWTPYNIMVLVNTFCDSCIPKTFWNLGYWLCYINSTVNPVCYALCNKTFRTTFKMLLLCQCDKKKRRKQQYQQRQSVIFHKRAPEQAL
The target in assay [6] is T3, Muscarinic acetylcholine receptor M4 (Homo sapiens) (UniProt P08173).
T3 sequence (whole entry): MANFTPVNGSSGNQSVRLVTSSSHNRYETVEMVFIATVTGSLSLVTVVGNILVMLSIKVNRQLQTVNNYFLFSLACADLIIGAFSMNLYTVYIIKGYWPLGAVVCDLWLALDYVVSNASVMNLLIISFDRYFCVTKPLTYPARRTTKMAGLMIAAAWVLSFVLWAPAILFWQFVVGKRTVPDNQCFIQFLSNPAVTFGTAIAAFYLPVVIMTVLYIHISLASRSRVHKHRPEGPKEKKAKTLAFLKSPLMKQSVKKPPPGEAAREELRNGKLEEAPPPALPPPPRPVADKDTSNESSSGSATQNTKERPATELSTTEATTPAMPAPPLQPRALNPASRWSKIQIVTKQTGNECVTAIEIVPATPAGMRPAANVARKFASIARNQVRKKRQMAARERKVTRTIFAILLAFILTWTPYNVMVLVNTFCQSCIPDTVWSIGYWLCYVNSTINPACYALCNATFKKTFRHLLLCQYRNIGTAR
As to the kind of experiment: Displacement of [3H]quinuclidinyl benzylate from human muscarinic M4 receptor expressed in CHO cells at 10 uM. It is filed as cell-based.

In assay [7] the target is T4, Muscarinic acetylcholine receptor M5 (Homo sapiens) (UniProt P08912).
T4 sequence (whole entry): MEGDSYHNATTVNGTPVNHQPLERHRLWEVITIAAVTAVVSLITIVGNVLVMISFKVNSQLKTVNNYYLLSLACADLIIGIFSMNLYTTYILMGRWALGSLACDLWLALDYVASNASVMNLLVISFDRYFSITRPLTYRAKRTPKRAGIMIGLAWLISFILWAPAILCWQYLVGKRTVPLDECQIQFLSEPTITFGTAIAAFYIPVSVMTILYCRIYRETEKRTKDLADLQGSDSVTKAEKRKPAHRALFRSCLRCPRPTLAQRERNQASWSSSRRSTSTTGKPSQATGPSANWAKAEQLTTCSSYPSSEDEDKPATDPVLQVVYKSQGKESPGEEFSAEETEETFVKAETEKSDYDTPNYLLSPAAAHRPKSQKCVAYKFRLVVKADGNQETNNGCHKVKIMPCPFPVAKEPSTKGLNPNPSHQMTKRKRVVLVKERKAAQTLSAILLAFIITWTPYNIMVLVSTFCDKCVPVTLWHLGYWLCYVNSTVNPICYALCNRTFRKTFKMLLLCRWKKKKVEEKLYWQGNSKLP
As to the kind of experiment: Displacement of [3H]quinuclidinyl benzylate from human muscarinic M5 receptor expressed in CHO cells at 10 uM. It is filed as cell-based. Put shortly:
as §1

This passage reports Ki and Activity results from ChEMBL document CHEMBL1629483, “Synthesis of novel chiral Δ2-isoxazoline derivatives related to ABT-418 and estimation of their affinity at neuronal nicotinic acetylcholine receptor subtypes” (Eur J Med Chem, 2010).

The Ki is the dissociation constant of the complex between target and ligand, obtained from inhibition or displacement. Read a high Ki as a looser hold on the target.

Sequence of Neuronal acetylcholine receptor subunit alpha-7 (Q05941 whole entry): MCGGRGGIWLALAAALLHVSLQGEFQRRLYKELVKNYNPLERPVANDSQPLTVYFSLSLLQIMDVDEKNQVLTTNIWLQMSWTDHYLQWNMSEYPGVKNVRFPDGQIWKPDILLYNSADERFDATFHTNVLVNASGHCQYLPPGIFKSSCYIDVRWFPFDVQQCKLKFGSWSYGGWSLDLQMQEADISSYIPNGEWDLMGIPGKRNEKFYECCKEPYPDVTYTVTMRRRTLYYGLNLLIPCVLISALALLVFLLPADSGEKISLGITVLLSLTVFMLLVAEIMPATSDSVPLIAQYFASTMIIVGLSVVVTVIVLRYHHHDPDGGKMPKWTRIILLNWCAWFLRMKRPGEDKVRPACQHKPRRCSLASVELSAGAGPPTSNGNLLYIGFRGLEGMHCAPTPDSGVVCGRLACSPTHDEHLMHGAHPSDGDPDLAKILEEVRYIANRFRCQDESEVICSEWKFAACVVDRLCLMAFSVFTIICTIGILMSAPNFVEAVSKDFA
Sequence of Neuronal acetylcholine receptor; alpha4/beta2 (P09483 whole entry): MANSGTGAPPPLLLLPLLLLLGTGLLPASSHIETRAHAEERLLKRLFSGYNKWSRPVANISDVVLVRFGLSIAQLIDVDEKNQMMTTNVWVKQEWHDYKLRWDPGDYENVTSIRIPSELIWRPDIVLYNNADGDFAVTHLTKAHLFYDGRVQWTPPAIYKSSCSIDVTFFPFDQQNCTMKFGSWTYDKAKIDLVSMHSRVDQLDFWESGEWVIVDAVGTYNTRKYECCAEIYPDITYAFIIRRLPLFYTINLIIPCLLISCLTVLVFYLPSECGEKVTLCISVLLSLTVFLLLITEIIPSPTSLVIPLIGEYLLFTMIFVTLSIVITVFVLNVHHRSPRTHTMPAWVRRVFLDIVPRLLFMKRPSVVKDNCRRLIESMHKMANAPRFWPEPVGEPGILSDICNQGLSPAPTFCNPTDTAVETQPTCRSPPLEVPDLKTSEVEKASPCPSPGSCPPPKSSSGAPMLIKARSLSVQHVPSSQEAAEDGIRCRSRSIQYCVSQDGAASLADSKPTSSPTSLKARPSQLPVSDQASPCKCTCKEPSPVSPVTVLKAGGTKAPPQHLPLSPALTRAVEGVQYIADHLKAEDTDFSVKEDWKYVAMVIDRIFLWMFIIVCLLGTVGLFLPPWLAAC
Sequence of Neuronal acetylcholine receptor; alpha4/beta2 (P12390 whole entry): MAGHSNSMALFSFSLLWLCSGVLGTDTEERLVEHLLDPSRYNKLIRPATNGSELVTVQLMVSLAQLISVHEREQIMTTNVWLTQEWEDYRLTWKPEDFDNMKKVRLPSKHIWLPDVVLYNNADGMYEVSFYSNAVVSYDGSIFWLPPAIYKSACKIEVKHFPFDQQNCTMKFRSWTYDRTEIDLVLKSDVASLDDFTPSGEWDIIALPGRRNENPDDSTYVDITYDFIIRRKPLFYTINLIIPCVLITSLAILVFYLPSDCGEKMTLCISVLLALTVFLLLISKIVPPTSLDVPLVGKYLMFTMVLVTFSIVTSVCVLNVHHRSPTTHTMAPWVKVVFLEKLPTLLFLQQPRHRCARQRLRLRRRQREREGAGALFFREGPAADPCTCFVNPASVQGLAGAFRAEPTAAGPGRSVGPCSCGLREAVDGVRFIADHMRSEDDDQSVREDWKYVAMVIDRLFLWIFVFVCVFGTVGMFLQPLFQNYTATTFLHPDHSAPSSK

For `CC1=NO[C@@H]([C@@H]2CCCN2)C1`, the values for the inhibitory constant (Ki) in assay [1] and in assay [2] were 18 µM and 40 µM, respectively. In addition, the Activity in assay [3], in assay [4], in assay [5], in assay [6] and in assay [7] was under 50% each time.

Regarding `COC1=NO[C@@H]([C@@H]2CCCN2C)C1`, the results for the Ki in assay [1] and in assay [2] were 10.3 µM and 2.9 µM, respectively. Also, the Activity in assay [3], in assay [4], in assay [5], in assay [6] and in assay [7] was under 50% in each case.

For `CC1=NO[C@@H]([C@@H]2CCCN2C)C1`, the Ki in assay [1] amounted to 12 µM; in assay [2] it was 325 µM. In addition, the Activity in assay [3], in assay [4], in assay [5], in assay [6] and in assay [7] was under 50% each time.

For `CC(C)(C)OC1=NO[C@H]([C@@H]2CCCN2)C1`, the Ki is 184 µM in assay [1] and over 500 µM in assay [2]. Further, the Activity in assay [3], in assay [4], in assay [5], in assay [6] and in assay [7] was under 50% in each case.

Turning to `COC1=NO[C@@H]([C@@H]2CCCN2)C1`, the Ki in assay [1] stood at 28 µM; in assay [2], 277 µM. In addition, the Activity in assay [3], in assay [4], in assay [5], in assay [6] and in assay [7] was under 50% in each case.

Regarding `CN1CCC[C@H]1[C@H]1CC(Br)=NO1`, the Ki amounted to 3.8 µM in assay [1] and 43 µM in assay [2]. In addition, the Activity in assay [3], in assay [4], in assay [5], in assay [6] and in assay [7] was under 50% throughout.

On to `BrC1=NO[C@@H]([C@@H]2CCCN2)C1`, for which the results for the Ki in assay [1] and in assay [2] were 4.2 µM and 35 µM, respectively. Moreover, the Activity in assay [3], in assay [4], in assay [5], in assay [6] and in assay [7] was under 50% throughout.

Regarding `COC1=NO[C@H]([C@@H]2CCCN2)C1`, the Ki in assay [1] stood at 50 µM; in assay [2], 11.3 µM. For the same compound, the Activity in assay [3], in assay [4], in assay [5], in assay [6] and in assay [7] was under 50% in each case.

Take `CC1=NO[C@H]([C@@H]2CCCN2)C1`: the inhibitory constant (Ki) in assay [1] is 5.1 µM; in assay [2] it was 0.44 µM. Moreover, the Activity in assay [3], in assay [4], in assay [5], in assay [6] and in assay [7] was under 50% each time.
